The values that follow come from ChEMBL document CHEMBL5136968, “Posttranslational modifications of α-conotoxins: sulfotyrosine and C-terminal amidation stabilise structures and increase acetylcholine receptor binding” (RSC Med Chem, 2021).

The structures appear in SMILES notation. Positions of bridges follow the written chain, without caps; N, C: chain ends. Non-standard residues stand in square brackets, D forms with d. Residues, ends and D or L forms follow the SMILES beside them. sY = N[C@@H](Cc1ccc(OS(=O)(=O)O)cc1)C(=O)O

The nature of experiment [1]: Displacement of [3H]-epibatidine from Aplysia californica Acetylcholine-binding protein measured after 1 hr by liquid scintillation counter. Summed up:
(§1)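 Recombinant AChBP expressed in E. coli (IPTG induction, 16 °C), coated onto wells at 1 ng μL−1. Incubated 1 h at 4 °C with [3H]-epibatidine (1 nM final) and increasing peptide in PBS with 0.05% BSA. Unbound ligand washed off; bound radioactivity counted by liquid scintillation. One-site competition fit gives Ki. Triplicate, three independent experiments; pKi as mean with 95% CI.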

In experiment [2] the target is Acetylcholine-binding protein (Lymnaea stagnalis, UniProt P58154). Briefly: Displacement of [3H]-epibatidine from Lymnaea stagnalis Acetylcholine-binding protein measured after 1 hr by liquid scintillation counter. Summed up: as §1
Chain of Acetylcholine-binding protein (P58154 whole entry): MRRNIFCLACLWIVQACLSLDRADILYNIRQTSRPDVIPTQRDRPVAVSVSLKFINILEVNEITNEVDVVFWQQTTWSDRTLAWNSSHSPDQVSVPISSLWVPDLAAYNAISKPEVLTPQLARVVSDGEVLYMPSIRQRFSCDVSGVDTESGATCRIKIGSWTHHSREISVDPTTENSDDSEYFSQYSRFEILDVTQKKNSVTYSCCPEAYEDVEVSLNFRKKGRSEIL

The molecule `CC(C)C[C@@H]1NC(=O)[C@H](CO)NC(=O)[C@@H]2CSSC[C@@H](C(N)=O)NC(=O)[C@H](Cc3ccc(OS(=O)(=O)O)cc3)NC(=O)[C@H](CC(=O)O)NC(=O)[C@@H]3CCCN3C(=O)[C@H](CC(N)=O)NC(=O)[C@H](CC(N)=O)NC(=O)[C@H](C)NC(=O)[C@H](C)NC(=O)[C@H](CSSC[C@H](NC(=O)CN)C(=O)N2)NC(=O)[C@@H]2CCCN2C(=O)[C@@H]2CCCN2C1=O` (H-GCCSLPPCAANNPD[sY]C-NH2; disulfide 2-8, 3-16) came in with a pKi in experiment [1] of 8.92. In experiment [2], the Ki was 3.8 µM.
The molecule `CC(C)C[C@@H]1NC(=O)[C@H](CO)NC(=O)[C@@H]2CSSC[C@@H](C(=O)O)NC(=O)[C@H](Cc3ccc(OS(=O)(=O)O)cc3)NC(=O)[C@H](CC(=O)O)NC(=O)[C@@H]3CCCN3C(=O)[C@H](CC(N)=O)NC(=O)[C@H](CC(N)=O)NC(=O)[C@H](C)NC(=O)[C@H](C)NC(=O)[C@H](CSSC[C@H](NC(=O)CN)C(=O)N2)NC(=O)[C@@H]2CCCN2C(=O)[C@@H]2CCCN2C1=O` (H-GCCSLPPCAANNPD[sY]C-OH; disulfide 2-8, 3-16) registered a pKi in experiment [1] of 8.33. In addition, the Ki in experiment [2] was > 100 µM.
As for `CC(C)C[C@@H]1NC(=O)[C@H](CO)NC(=O)[C@@H]2CSSC[C@@H](C(=O)O)NC(=O)[C@H](Cc3ccc(O)cc3)NC(=O)[C@H](CC(=O)O)NC(=O)[C@@H]3CCCN3C(=O)[C@H](CC(N)=O)NC(=O)[C@H](CC(N)=O)NC(=O)[C@H](C)NC(=O)[C@H](C)NC(=O)[C@H](CSSC[C@H](NC(=O)CN)C(=O)N2)NC(=O)[C@@H]2CCCN2C(=O)[C@@H]2CCCN2C1=O` (H-GCCSLPPCAANNPDYC-OH; disulfide 2-8, 3-16), in experiment [1], the pKi is on record as 7.51. Also, the Ki in experiment [2] is > 100 µM.
On the same counts, the results for `CC(C)C[C@@H]1NC(=O)[C@H](CO)NC(=O)[C@@H]2CSSC[C@@H](C(N)=O)NC(=O)[C@H](Cc3ccc(O)cc3)NC(=O)[C@H](CC(=O)O)NC(=O)[C@@H]3CCCN3C(=O)[C@H](CC(N)=O)NC(=O)[C@H](CC(N)=O)NC(=O)[C@H](C)NC(=O)[C@H](C)NC(=O)[C@H](CSSC[C@H](NC(=O)CN)C(=O)N2)NC(=O)[C@@H]2CCCN2C(=O)[C@@H]2CCCN2C1=O` (H-GCCSLPPCAANNPDYC-NH2; disulfide 2-8, 3-16) are 8.85 and 9.12 µM.

The pKi is the negative decadic logarithm of the Ki, by convention in mol/L. Low values mean a high Ki, high ones a low Ki. A word on the Ki: it is a measure of affinity in units of concentration, obtained from inhibition or displacement.
